The record followed here is PubChem BioAssay.

The nature of assay [1]: inhibitors of TNFa-induced NFkB p65 translocation, primary screen, imaging, HUVEC, MLSMR starter and 10KST1 sets (AID 438;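 active means inhibition above 20% together with a positive visual image hit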;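 further: compound added about 3h40 before a 20 min TNFalpha stimulation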;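 on inhibition: signal is the nuclear over cytoplasmic p65 intensity ratio per well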). As to conditions: HUVEC TNFa-induced p65 nuclear translocation; cell count: measured here: nuclei count (cytotoxicity indicator), at 2.08 µM; inhibition: at 2 µM, stronger effect = higher value, 0% TNFa-plus-vehicle, 100% no-TNFa wells.
The nature of assay [2]: inhibitors of E-selectin induction by TNFa, primary screen, imaging, HUVEC, immunofluorescence, MLSMR starter and 10KST1 sets (AID 487;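 active means visually confirmed hit in the image check and inhibition above 20%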;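 on inhibition: signal is fraction of cell area covered by stained E-selectin grains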;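 on nuclei count: 100% = median nuclei count of all wells on the same plate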). The note with it: HUVEC TNFalpha-induced E-selectin immunofluorescence imaging, at 2 µM; inhibition: stronger effect = higher value; nuclei count: measured here: cell number, toxicity.
Assay [3] is described as follows: DUSP6 inhibitors restoring Erk phosphorylation by chemical complementation, primary imaging in DUSP6-transfected HeLa (AID 609;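 active means compounds giving at least 50% inhibition in the cell-based MKP-3 phosphatase rescue imaging test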;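 on inhibition: phospho-Erk level distribution per well compared with pooled transfected vehicle control wells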). The note with it: HeLa MKP-3 transfected, phospho-Erk imaging KS statistic, at 10 µM, cells stimulated with TPA for 15 min.
The target of assay [4] is Dual specificity protein phosphatase 6 (Homo sapiens) (UniProt Q16828). The assay is described as above. As to conditions: HeLa MKP-3 transfected, phospho-Erk imaging KS statistic; at 10 µM; stronger effect = higher value; cells stimulated with TPA for 15 min.
Sequence of Dual specificity protein phosphatase 6 (Homo sapiens) (Q16828 whole entry, looked up): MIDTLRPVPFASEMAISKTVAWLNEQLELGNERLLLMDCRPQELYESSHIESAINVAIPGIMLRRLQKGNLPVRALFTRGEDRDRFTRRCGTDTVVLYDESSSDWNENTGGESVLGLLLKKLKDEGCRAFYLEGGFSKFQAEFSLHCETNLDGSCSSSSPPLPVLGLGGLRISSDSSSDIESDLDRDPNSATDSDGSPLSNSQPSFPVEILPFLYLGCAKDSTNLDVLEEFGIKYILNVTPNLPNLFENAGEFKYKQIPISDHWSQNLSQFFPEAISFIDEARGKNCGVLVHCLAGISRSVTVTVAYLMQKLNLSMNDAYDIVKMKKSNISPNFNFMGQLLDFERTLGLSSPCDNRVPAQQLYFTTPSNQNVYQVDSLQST
The target in assay [5] is Voltage-gated potassium channel subunit beta-2 (Rattus norvegicus) (UniProt P62483). Briefly: KvBeta enzyme negative modulators, primary screen, biochemical, NADPH fluorescence (AID 622).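 Further: slope of raw intensity against log time taken from 70 to 1610 s.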 The note with it: recombinant KvBeta, 4-cyanobenzaldehyde reduction, at 10 µM, stronger effect = higher value.
Sequence of Voltage-gated potassium channel subunit beta-2 (Rattus norvegicus) (P62483 whole entry, looked up): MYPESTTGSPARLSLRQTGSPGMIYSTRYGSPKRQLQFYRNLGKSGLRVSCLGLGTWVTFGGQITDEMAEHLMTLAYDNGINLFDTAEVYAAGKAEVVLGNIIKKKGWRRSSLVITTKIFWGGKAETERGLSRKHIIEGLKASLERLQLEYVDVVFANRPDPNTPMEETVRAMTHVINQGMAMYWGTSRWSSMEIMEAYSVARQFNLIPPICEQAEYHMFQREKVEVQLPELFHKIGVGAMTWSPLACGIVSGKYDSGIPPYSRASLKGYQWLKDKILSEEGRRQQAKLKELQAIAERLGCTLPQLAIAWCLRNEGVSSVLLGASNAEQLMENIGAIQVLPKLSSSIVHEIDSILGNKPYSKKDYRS
Assay [6] shares this target. Put plainly: KvBeta positive modulators, primary screen, biochemical, NADPH fluorescence (AID 623;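 active means NADPH fluorescence slope more negative than the mean of all samples by about 3 SD, 99.7% confidence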;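 further: fluorescence intensity change per second fitted from 20 to 320 s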). As to conditions: Recombinant KvBeta, NADPH fluorescence decrease slope, 10 min; at 10 µM; stronger effect = lower value.
The target in assay [7] is Muscarinic acetylcholine receptor M4 (Homo sapiens) (UniProt P08173). Briefly: compounds altering M4/GIRK thallium flux, either direction, primary screen, M4 allosteric agonist project, cell-based, HEK293 M4/GIRK, BTC-AM (AID 625;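 active means fluorescence slope after compound addition differing from the mean of all tested samples at 99.7% confidence, mostly higher but some lower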;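 further: thallium influx through GIRK channels coupled to M4 in HEK293 cells with BTC-AM dye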). The note with it: at 10 µM, actives lie on both sides. In a few lines:
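Material: M4/GIRK1/GIRK2 stable HEK293 cell line. Medium: pH 7.3 thallium assay buffer. Dosing: single compound concentration, 10 µM final. Schedule: 1 h dye loading, 2 min kinetic read. Measured by: kinetic fluorescence with BTC-AM dye. Read-out: post-addition slope, 15–24 s, of baseline-normalized fluorescence. Benchmarks: carbachol and DMSO controls.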

Assay [8] can be described thus: inhibitors of larval lipid processing in zebrafish, primary screen, whole organism, PED6 fluorescence, gall bladder and intestine (AID 686;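 active means a full or partial loss of lipid-probe fluorescence in the fish gall bladder, intestine or both, judged by eye; inactive means no fluorescence loss, or compound toxic to the fish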;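 further: larvae 5 to 7 days old with five fish per well; signal comes from phospholipase A2 cleavage of quenched PED6 carried via bile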). As to conditions: Zebrafish larvae PED6 lipid processing, fluorescence scoring; screened at 20 µM (by protocol). In outline: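 System: live zebrafish larvae aged 5-7 days, whole organism; measure: graded gall bladder and intestinal fluorescence inhibition per well; incubation: overnight exposure; reagent: ingested quenched lipid PED6 at 100 nM; signal: By-eye fluorescence microscopy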

Assay [9] is described as follows: inhibitors of Chlamydomonas gravitaxis, primary screen, whole organism, Chlamydomonas reinhardtii, WT vs cilia-less mutant, absorbance, 96-well (AID 463189;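 active means inhibition at or above 50% relative to wild type and mutant plate controls; inactive means inhibition below 50%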;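 further: 0% = wild type cc124 cells in DMSO and 100% = ciliumless bld1 mutant cells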). As to conditions: OD600 absorbance, 2 days, at 10 µM, stronger effect = higher value.
The mark [10] stands for this setting: measured here: cell density z-score.
Setting [11] is: measured here: nuclear c-Myc green intensity z-score.
Setting [12] is: measured here: nuclear pErk red intensity z-score, stronger effect = higher value.

The source made the active and inactive calls.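 How the source made its calls, unless noted: active means fluorescence slope higher than the sample average by over 3 SD (cut at about -0.22 in these data, passing the limit was not always enough); inactive means the rest.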

Sequence of Muscarinic acetylcholine receptor M4 (Homo sapiens) (P08173 whole entry, looked up): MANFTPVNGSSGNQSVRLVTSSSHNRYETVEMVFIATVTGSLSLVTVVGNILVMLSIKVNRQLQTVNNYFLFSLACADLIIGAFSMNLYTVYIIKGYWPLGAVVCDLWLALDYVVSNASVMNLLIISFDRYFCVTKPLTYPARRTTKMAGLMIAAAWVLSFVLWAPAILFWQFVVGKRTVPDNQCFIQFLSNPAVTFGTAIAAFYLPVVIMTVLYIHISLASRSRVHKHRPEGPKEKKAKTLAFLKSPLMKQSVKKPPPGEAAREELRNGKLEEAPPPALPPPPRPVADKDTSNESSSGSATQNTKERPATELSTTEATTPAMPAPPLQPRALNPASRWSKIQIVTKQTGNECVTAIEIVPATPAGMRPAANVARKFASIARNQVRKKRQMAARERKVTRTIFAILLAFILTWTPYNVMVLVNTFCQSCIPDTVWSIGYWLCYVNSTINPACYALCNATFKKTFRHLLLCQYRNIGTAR

As a reminder, the inhibition is the relative decrease from the control value, in per cent. `CCOc1ccc(C2CC(c3ccccc3)Nc3nc(N)nn32)cc1` (centres undefined): the cell count in assay [1] was found to be 364. Further, the inhibition in [1] was -2.2% (inactive); in assay [2], -80.6% (inactive); in [4] it was 11.9% (inactive); in [9] it was -15.5% (inactive). Further, the nuclei count in assay [2] worked out at 144%. For the same compound, the z-score was 1.38 in assay [3] (setting [10]), -1.02 in [3] (setting [11]) and 0.957 in assay [3] (setting [12]). The fluorescence slope is -0.467 (inactive) in [5] and 0.00481 (inactive) in assay [7]. The NADPH fluorescence slope in [6] is -0.000102 (inactive). Moreover, the outcome in assay [8] was inactive.
As to `CCOCCn1c(SC)nc2c1c(=O)[nH]c(=O)n2C`, the cell count in assay [1] came to 498. The inhibition is 6.3% (inactive) in assay [1], -6% (inactive) in assay [2], 12.8% (inactive) in assay [4] and 44.4% (inactive) in assay [9]. In addition, the nuclei count in assay [2] stood at 122%. Besides, the z-score in assay [3] (setting [10]) is 1.57; in [3] (setting [11]), -1.62; in assay [3] (setting [12]), 0.579. For the same compound, the values for the fluorescence slope in [5] and in [7] were -0.529 (inactive) and 0.00609 (inactive), respectively. The NADPH fluorescence slope in assay [6] is -3.7e-05 (inactive). For the same compound, in [8], the compound was classed as inactive.
For the compound `O=S(=O)(N[C@@H]1C[C@H]2CC[C@@H]1C2)c1cccs1`, the cell count in assay [1] is 433. Further, the inhibition in assay [1] is -8.9% (inactive); in [2], -51.9% (inactive); in [4] it was 9.37% (inactive); in assay [9] it was -1.87% (inactive). This compound yielded a nuclei count in [2] of 155%. The z-score in assay [3] (setting [10]) was 1.4; in assay [3] (setting [11]) it was -0.527; in [3] (setting [12]), -0.281. The values for the fluorescence slope in assay [5] and in assay [7] were -0.458 (inactive) and 0.00569 (inactive), respectively. Also, the NADPH fluorescence slope in assay [6] is -3.1e-05 (inactive). Further, the result in assay [8] was inactive.
For the compound `O=C(Oc1cccnc1)c1ccco1`, the cell count in assay [1] was 545. The inhibition is -0.5% (inactive) in assay [1], 2.1% (inactive) in assay [2], -3.95% (inactive) in assay [4] and -17% (inactive) in [9]. This compound showed a nuclei count in assay [2] of 99%. The figures for the z-score in assay [3] (setting [10]), in assay [3] (setting [11]) and in assay [3] (setting [12]) were -1.51, 1.45 and 1.18, respectively. Also, the results for the fluorescence slope in assay [5] and in assay [7] were -0.449 (inactive) and 0.00414 (inactive), respectively. For the same compound, the NADPH fluorescence slope in assay [6] is -4.3e-05 (inactive). Further, in assay [8], the call was inactive.
Take `CC(=O)Nc1ccc(OC(=O)CC2SC(=O)NC2=O)cc1` (centres undefined): in assay [1], the cell count turned out to be 552. The inhibition was -6.8% (inactive) in assay [1], -32.3% (inactive) in assay [2], -2.91% (inactive) in assay [4] and -6.84% (inactive) in assay [9]. Moreover, the nuclei count in assay [2] worked out at 97.7%. Besides, the z-score in [3] (setting [10]) is -1.89; in [3] (setting [11]), 0.746; in assay [3] (setting [12]) it was -1.34. In addition, the fluorescence slope is -0.469 (inactive) in assay [5] and 0.00549 (inactive) in assay [7]. Also, in assay [6], the NADPH fluorescence slope was -3.2e-05 (inactive). In addition, in assay [8], the result was inactive.
As to `COCCCNC(=O)c1c(N)n(/N=C/c2cccnc2)c2nc3ccccc3nc12`, the cell count in [1] amounted to 719. In addition, the inhibition in assay [1] was 4.4% (inactive); in assay [2] it was 0.4% (inactive); in [4], 4.25% (inactive); in assay [9] it was -6.04% (inactive). Besides, in assay [2], the nuclei count came to 113%. Further, the results for the z-score in assay [3] (setting [10]), in assay [3] (setting [11]) and in assay [3] (setting [12]) were -0.256, 0.735 and 2.99, respectively. Moreover, the values for the fluorescence slope in assay [5] and in assay [7] were -0.253 (inactive) and 0.00597 (inactive), respectively. The NADPH fluorescence slope in [6] is -3.5e-06 (inactive). The result in assay [8] was inactive.
For `Cc1cc(C)nc(N(C#N)CN2C(=O)c3ccccc3C2=O)n1`, in [1], the cell count came to 629. The inhibition in assay [1] is 6.2% (inactive); in assay [2], 26.6% (inactive); in [4] it was -9.53% (inactive); in assay [9] it was 30.7% (inactive). Also, the nuclei count in assay [2] worked out at 107%. Moreover, the z-score was -0.879 in assay [3] (setting [10]), 0.404 in assay [3] (setting [11]) and -0.916 in assay [3] (setting [12]). For the same compound, the fluorescence slope in assay [5] is -0.523 (inactive); in assay [7], 0.00446 (inactive). Besides, the NADPH fluorescence slope in assay [6] is -3.9e-05 (inactive). In assay [8], the compound was classed as inactive.
Turning to `COC(=O)c1sc2nc(N3CCCCC3)c3c(c2c1N)CC(C)(C)N(C)C3`, in [1], the cell count came to 365. The inhibition was -3.8% (inactive) in assay [1], -114% (inactive) in [2], 3.42% (inactive) in assay [4] and 7.69% (inactive) in [9]. Moreover, in [2], the nuclei count is 173%. Also, the z-score in assay [3] (setting [10]) was -0.314; in [3] (setting [11]) it was 1.33; in assay [3] (setting [12]), 0.691. The values for the fluorescence slope in assay [5] and in [7] were -0.155 (active) and 0.00431 (inactive), respectively. Further, in assay [6], the NADPH fluorescence slope is 8.1e-06 (inactive). Moreover, the compound was classed as inactive in assay [8].
Consider `COc1ccc(CCn2c(C)cc3c(c2=O)C(c2ccc4c(c2)OCO4)C(C#N)=C(N)O3)cc1OC` (centres undefined), for which the cell count in assay [1] turned out to be 697. For the same compound, the inhibition was -0.5% (inactive) in assay [1], -141% (inactive) in assay [2], 9.61% (inactive) in [4] and 5.67% (inactive) in assay [9]. The same compound came in with a nuclei count in assay [2] of 170%. Moreover, the z-score in assay [3] (setting [10]) was 1.12; in assay [3] (setting [11]) it was 0.0675; in assay [3] (setting [12]), -1.33. The results for the fluorescence slope in assay [5] and in assay [7] were -0.468 (inactive) and 0.00505 (inactive), respectively. Further, the NADPH fluorescence slope in assay [6] was -4.4e-05 (inactive). The result in [8] was inactive.
`Cc1cccc(-c2nc(C#N)c(NC3CCCCC3)o2)c1`: the cell count in [1] was determined as 373. Moreover, the inhibition was -5.1% (inactive) in assay [1], -71.9% (inactive) in assay [2], 9.82% (inactive) in [4] and -0.036% (inactive) in assay [9]. Moreover, the nuclei count in assay [2] amounted to 134%. Moreover, the z-score in assay [3] (setting [10]) was 1.1; in assay [3] (setting [11]), -0.201; in [3] (setting [12]) it was -0.602. For the same compound, the fluorescence slope in [5] was -0.492 (inactive); in assay [7], 0.00501 (inactive). In [6], the NADPH fluorescence slope is -0.000119 (inactive). Moreover, in assay [8], the outcome was inactive.
Consider `Cn1c(=O)c2c3c(sc2n2c(SCC(=O)c4ccccc4)nnc12)COC(C)(C)C3`, for which, in assay [1], the cell count worked out at 532. For the same compound, the inhibition is -12.7% (inactive) in assay [1], 44.5% (inactive) in [2], 9.07% (inactive) in [4] and 35.1% (inactive) in assay [9]. The compound further had a nuclei count in assay [2] of 48.5%. Moreover, the z-score in [3] (setting [10]) was 0.653; in [3] (setting [11]), -0.107; in [3] (setting [12]), -0.293. For the same compound, the fluorescence slope in assay [5] is -0.511 (inactive); in assay [7], 0.00374 (inactive). Also, in assay [6], the NADPH fluorescence slope is 1.2e-05 (inactive). Also, the compound was classed as inactive in assay [8].
Take `CC(C(=O)N(C)C)N(C#N)c1nc(N(C)C)nc(N(C)C)n1` (centres undefined): the cell count in assay [1] is 606. The inhibition in [1] is 7.4% (inactive); in [2] it was 7.8% (inactive); in assay [4] it was 7.21% (inactive); in [9], 26.6% (inactive). This compound showed a nuclei count in assay [2] of 80.9%. Further, the z-score was -1.86 in assay [3] (setting [10]), 1.62 in assay [3] (setting [11]) and 0.8 in assay [3] (setting [12]). Besides, the fluorescence slope in [5] was -0.506 (inactive); in assay [7], 0.00543 (inactive). In [6], the NADPH fluorescence slope was -5.1e-05 (inactive). Further, in assay [8], the outcome was inactive.
For the compound `COc1ccc(Nc2nnc(C)c3ccccc23)cc1C(N)=O`, in [1], the cell count is 616. Besides, the inhibition was -2.5% (inactive) in assay [1], -91.7% (inactive) in assay [2], 3.49% (inactive) in [4] and -4.27% (inactive) in assay [9]. Also, the nuclei count in assay [2] was 152%. Also, the z-score was -0.473 in assay [3] (setting [10]), 0.976 in [3] (setting [11]) and -0.605 in [3] (setting [12]). Further, the fluorescence slope in assay [5] is -0.459 (inactive); in [7], 0.00456 (inactive). In assay [6], the NADPH fluorescence slope is -0.000141 (inactive). Moreover, the result in assay [8] was inactive.
